Experimental data reported in ChEMBL document CHEMBL1124947, “Cationic antiprotozoal drugs. Trypanocidal activity of 2-(4'-formylphenyl)imidazo[1,2-a]pyridinium guanylhydrazones and related derivatives of quaternary heteroaromatic compounds” (J Med Chem, 1990).

Legend:
Type in all cases: functional
Mus musculus [1] = experiment: Trypanocidal Activity at I.C.E. value 0.44 when administered subcutaneously.
Summary of the method: (§1)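 Blood-stage T. rhodesiense infection came from a standard inoculum lethal to all untreated mice. Drug was given by subcutaneous injection to groups of five mice. Survival beyond 30 days counted as cure. […] Sub-curative doses scored 0, and data were normalized at each dose.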

Mus musculus [2] = experiment: Trypanocidal Activity at I.C.E. value 0.25 when administered perorally.
Mus musculus [3] = experiment: Trypanocidal Activity at I.C.E. value 0.42 when administered perorally.
Mus musculus [4] = experiment: Trypanocidal Activity at I.C.E. value 0.45 when administered subcutaneously.; summary of the method: as §1
[5] = system: Trypanosoma brucei rhodesiense; experiment: In Vitro measurement of inhibition of thymidine uptake in cell culture of Trypanosoma rhodesiense; conditions: read-out: ID50 (the source's name)
Summary of the method: (§2)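 Parasites harvested from infected rats and incubated 3 h across a drug concentration series, usually 0.1–100 µg/mL. Incorporation of radiolabeled thymidine measured. ID50 is the concentration (µg/mL) producing 50% inhibition.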

[6] = system: Trypanosoma brucei rhodesiense; experiment: In Vitro measurement of inhibition of leucine uptake in cell culture of Trypanosoma rhodesiense; conditions: read-out: ID50 (the source's name)
Summary of the method: (§3)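 Trypanosomes harvested from infected rats, cultured 3 h with several concentrations of drug, usually 0.1–100 µg/mL. Radiolabeled L-leucine uptake measured. ID50 is the concentration in µg/mL giving 50% inhibition of incorporation.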

Mus musculus [7] = experiment: Trypanocidal Activity at I.C.E. value 0.64 when administered perorally.
Mus musculus [8] = experiment: Trypanocidal Activity at I.C.E. value 0.39 when administered subcutaneously.; summary of the method: as §1
[9] = system: Trypanosoma brucei rhodesiense; experiment: In Vitro measurement of inhibition of Leucine uptake in cell culture of Trypanosoma rhodesiense.; conditions: read-out: ID50 (the source's name); summary of the method: as §3
[10] = system: Trypanosoma brucei rhodesiense; experiment: In Vitro measurement of inhibition of thymidine uptake in cell culture of Trypanosoma rhodesiense.; conditions: read-out: ID50 (the source's name); summary of the method: as §2
Mus musculus [11] = experiment: Trypanocidal Activity at I.C.E. value 0.80 when administered subcutaneously.
Summary of the method: (§4)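 Mice, in groups of five per dose, were given a standard inoculum of blood-stage T. rhodesiense that is lethal to all untreated controls, then dosed subcutaneously. Usually 11 dose levels were used (2^n × 0.42 mg/kg).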

Mus musculus [12] = experiment: Trypanocidal Activity at I.C.E. value 0.24 when administered subcutaneously; summary of the method: as §1
Mus musculus [13] = experiment: Trypanocidal Activity at I.C.E. value 0.61 when administered subcutaneously.; summary of the method: as §4
Mus musculus [14] = experiment: Trypanocidal Activity at I.C.E. value 0.35 when administered subcutaneously.; summary of the method: as §1
[15] = system: Trypanosoma brucei rhodesiense; experiment: In Vitro measurement of inhibition of leucine uptake in cell culture of Trypanosoma rhodesiense.; conditions: read-out: ID50 (the source's name); summary of the method: as §3
Mus musculus [16] = experiment: Trypanocidal Activity at I.C.E. value 0.59 when administered subcutaneously.; summary of the method: as §4
Mus musculus [17] = experiment: Trypanocidal Activity at I.C.E. value 0.23 when administered perorally.
Mus musculus [18] = experiment: Trypanocidal Activity at I.C.E. value 0.50 when administered perorally.
Mus musculus [19] = experiment: Trypanocidal Activity at I.C.E. value 0.68 when administered subcutaneously.; summary of the method: as §4
Mus musculus [20] = experiment: Trypanocidal Activity at I.C.E. value 0.53 when administered perorally.

Br.CC/N=C(\NCC)N/N=C/c1ccc(OCc2cn3ccccc3[n+]2C)cc1.[Br-]
CD50 (Mus musculus [1]): 0.8 mg/kg | CD50 (Mus musculus [2]): 106 mg/kg

C[n+]1cccc(COc2ccc(/C=N/NC(=N)N)cc2)c1.Cc1ccc(S(=O)(=O)O)cc1.Cc1ccc(S(=O)(=O)[O-])cc1
CD50 (Mus musculus [3]): 26 mg/kg | CD50 (Mus musculus [4]): 0.8 mg/kg | IC50 [5]: 1.8 µg/mL | IC50 [6]: > 10 µg/mL

Br.C[n+]1c(-c2ccc(/C=N/NC(=N)N3CCCC3)cc2)cn2ccccc21.[Br-]
CD50 (Mus musculus [7]): 6.6 mg/kg | CD50 (Mus musculus [8]): 0.06 mg/kg | IC50 [9]: 0.6 µg/mL | IC50 [10]: 0.6 µg/mL

Br.CC/N=C(\NCC)N/N=C/c1ccc(/C=C/c2cn3ccccc3[n+]2C)cc1.[Br-]
CD50 (Mus musculus [11]): 0.4 mg/kg

Br.C/N=C(/N/N=C/c1ccc(-c2cn3ccccc3[n+]2C)cc1)SC.[Br-]
CD50 (Mus musculus [12]): 26 mg/kg

CCNC(=N)N/N=C/c1ccc(/C=C/c2n(C)cc[n+]2C)cc1.Cc1ccc(S(=O)(=O)O)cc1.Cc1ccc(S(=O)(=O)[O-])cc1
CD50 (Mus musculus [13]): 0.11 mg/kg

Br.CCN(CC)C(=N)N/N=C/c1ccc(-c2cn3ccccc3[n+]2C)cc1.[Br-]
CD50 (Mus musculus [14]): 0.2 mg/kg | IC50 [15]: 1 µg/mL | IC50 [10]: 1.1 µg/mL

Br.Cn1c[n+](Cc2ccc(/C=N/NC3=NCCCN3)cc2)c2ccccc21.[Br-]
CD50 (Mus musculus [16]): 1.6 mg/kg | CD50 (Mus musculus [17]): 106 mg/kg

C[n+]1c(-c2ccc(/C=N/NC(=N)N)cc2)cn2cc(Cl)ccc21.Cc1ccc(S(=O)(=O)O)cc1.Cc1ccc(S(=O)(=O)[O-])cc1
CD50 (Mus musculus [8]): 1.6 mg/kg | CD50 (Mus musculus [18]): 13 mg/kg

Br.Cn1c(COc2ccc(/C=N/NC3=NCCN3)cc2)[n+](C)c2ccccc21.[Br-]
CD50 (Mus musculus [19]): 0.2 mg/kg | CD50 (Mus musculus [20]): 13 mg/kg
